Screening results (PubChem)
SENP8 block-1 – blocks human SENP8 cleavage of Nedd8 substrate. Q96LD8. recombinant SENP8, Nedd8 substrate fluorescence. inhibition, % at 20 µM. 360,000 compounds, 0.64% hits. AID 602440; in the data active = inhibition mostly above about 40%, no sharp cut-off; inactive = mostly below about 27%
SENP1 FRET inh – blocks the human SENP1 SUMO protease catalytic domain. Q9P0U3. recombinant SENP1 catalytic domain, CyPet-SUMO1-YPet FRET cleavage. inhibition, % at 10 µM. 360,000 compounds, 0.21% hits;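 active = inhibition at least 30% at 10 µM, raw YFP signal under a set limit, fluorescence ratio 0.5 to 1.5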
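Assay system – human recombinant His6-tagged SENP1 catalytic domain enzyme · Input – SENP1 enzyme, 20 pM final · Buffer or medium – Tris pH 8 buffer plus EDTA, NaCl, BME, BSA, NP40, catalase · Schedule – 50 min reaction at room temperature · Technique – FRET read of cyan and yellow fluorescence · Control set – no-enzyme wells low, DMSO-plus-enzyme wells high control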
NRP1-CendR mod – modulators of CendR peptide binding to human neuropilin-1; O14786; FAM-RPARPAR peptide binding to NRP-1, fluorescence polarization; inhibition, % at 25 µM; 360,000 compounds, 0.85% hits; AID 602438;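 active = inhibition or corrected inhibition above about 18%, plus a signal ratio from 0.5 to 1.5, limit read from the data, passing the limit was not always enough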
SENP6 block – inhibitors of human SENP6 protease. 330,000 compounds, 1.8% hits. inhibition, % at 10 µM. Recombinant SENP6 catalytic domain, aminoluciferin luminescence. AID 2599;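 active = inhibition above about 50% at the single tested dose, limit read from the data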
Target sequence (Q9GZR1 628-1112 limits assumed): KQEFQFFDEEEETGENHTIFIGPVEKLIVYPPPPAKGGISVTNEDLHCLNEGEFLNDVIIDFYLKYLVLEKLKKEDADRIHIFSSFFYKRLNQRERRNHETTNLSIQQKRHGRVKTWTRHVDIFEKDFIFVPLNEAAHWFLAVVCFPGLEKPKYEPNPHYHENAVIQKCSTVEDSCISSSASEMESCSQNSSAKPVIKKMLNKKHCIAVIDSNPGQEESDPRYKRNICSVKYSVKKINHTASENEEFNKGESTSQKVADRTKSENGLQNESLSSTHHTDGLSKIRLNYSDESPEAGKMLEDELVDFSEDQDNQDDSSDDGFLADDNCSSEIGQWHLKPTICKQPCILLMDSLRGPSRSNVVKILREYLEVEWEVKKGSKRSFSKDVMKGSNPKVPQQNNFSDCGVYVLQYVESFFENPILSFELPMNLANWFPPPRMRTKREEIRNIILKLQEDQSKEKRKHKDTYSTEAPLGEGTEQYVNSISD
SENP8 block-2 – SENP8 protease inhibition | Q96LD8 | AID 2540 | purified SENP8, Z-RLRGG-aminoluciferin cleavage, luminescence | inhibition, % at 10 µM | 330,000 compounds, 1.2% hits; in the data active = inhibition above about 50%
SENP7 block – inhibitors of human SENP7 protease | 330,000 compounds, 1.5% hits | AID 434973 | inhibition, % at 5 µM | recombinant SENP7, Z-RLRGG-aminoluciferin luminescence, 40 min | Q9BQF6;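 active = inhibition above about 50% at the single test dose, limit read from the data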
SENP8 confirm – confirmation of human SENP8 protease inhibitors | shares compounds with SENP7 block | Recombinant SENP8, Z-RLRGG-aminoluciferin luminescence, 60 min | inhibition, % at 12.5 µM | 6,200 compounds, 40% hits | AID 488912;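 active = mean inhibition across replicates above about 50%, limit read from the data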
SENP6 conf – human SENP6 inhibition, confirmed. 6,200 compounds, 58% hits. shares compounds with SENP7 block. inhibition, % at 12.5 µM. recombinant SENP6, Z-RLRGG-aminoluciferin luminescence. AID 488915
SENP7 conf – human SENP7 inhibition, confirmed. AID 488917. recombinant SENP7, Z-RLRGG-aminoluciferin luminescence, 40 min. 6,200 compounds, 69% hits. inhibition, % at 12.5 µM. shares compounds with SENP7 block
Casp3 SENP sel – caspase-3 inhibition (SENP selectivity assay). shares compounds with SENP7 block. purified caspase-3, Z-DEVD-aminoluciferin luminescence, 60 min. inhibition, % at 12.5 µM. 6,200 compounds, 60% hits. AID 488918;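 active = mean inhibition above about 50%, limit read from the data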
Target sequence (P42574 28-227 limits assumed): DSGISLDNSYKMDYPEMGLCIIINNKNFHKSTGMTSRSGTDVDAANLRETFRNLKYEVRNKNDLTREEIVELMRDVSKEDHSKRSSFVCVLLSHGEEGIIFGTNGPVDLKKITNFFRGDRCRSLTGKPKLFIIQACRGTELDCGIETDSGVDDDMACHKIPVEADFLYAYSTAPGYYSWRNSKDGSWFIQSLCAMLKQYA
Luc interf – luminescence interference (SENP counter-screen); inhibition, % at 12.5 µM; shares compounds with SENP7 block; Pre-incubated SENP8/Z-RLRGG-aminoluciferin, luciferase luminescence interference; 6,200 compounds, 39% hits;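 active = mean inhibition above about 50% when retested at one dose, limit read from the data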
Of the large screens only hits and unclear results are named; the others gave an inactive call (follow-up assays come after a bar, where shown). Hits are enriched below; roughly 3.3% of the tested compounds scored in any of these assays.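 Rule for the calls, unless noted: active = mean inhibition above about 50% in the one-dose retest (limit read from the data); inactive = the rest.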

C[C@@H]1CN([C@H](C)CO)S(=O)(=O)c2ccc(C#Cc3ccccc3)cc2O[C@H]1CN(C)C(=O)Nc1ccc2c(c1)OCO2	none (no result: SENP6 block, SENP8 block-2, SENP7 block)
Cc1ccc(S(=O)(=O)N2CC3C(=O)C[C@@H](c4ccccc4)N(S(=O)(=O)c4ccc(CCCOCCOCCNC(=O)OC(C)(C)C)cc4)C3CC2c2ccccc2)cc1 (some centres not stated)	none (no result: SENP6 block, SENP8 block-2, SENP7 block)
O=C(C[C@@H]1CC[C@@H]2[C@H](COC[C@H](O)CN2C(=O)Nc2ccc(F)cc2)O1)NCCc1ccncc1	none (no result: SENP6 block, SENP8 block-2, SENP7 block)
O=[N+]([O-])c1ccccc1N/N=C/c1ccccc1	SENP6 block 63.5, SENP8 block-2 61.1, SENP7 block 95.1 | SENP8 confirm inactive | SENP6 conf inactive | SENP7 conf inactive | Casp3 SENP sel inactive | Luc interf inactive
COc1cc(C(=O)Nc2sc3c(c2C#N)CCN(C(C)=O)C3)cc(OC)c1OC	none
O=C(CCS(=O)(=O)c1ccccc1)N1CCCc2ccccc21	none
O=C(NCc1ccccc1Cl)c1ccc2nc([C@H]3C[C@H](O)[C@@H](CO)O3)[nH]c2c1	none (no result: SENP6 block, SENP8 block-2, SENP7 block)
COc1ccc(C2=Nc3ccccc3N(C(=O)c3cc(Cl)cc(Cl)c3)C2C(=O)NCc2ccccc2)cc1 (configuration not stated)	none (no result: SENP6 block, SENP8 block-2, SENP7 block)
O=C(O)c1ccc(Nc2ccc([N+](=O)[O-])c3nonc23)cc1	SENP6 block 85, SENP8 block-2 81, SENP7 block 68 | SENP8 confirm 89 | SENP6 conf 85 | SENP7 conf 97 | Casp3 SENP sel 72 | Luc interf 82
O=C(Nc1ccc2c(c1)OCCO2)c1ccccc1F	SENP6 block 76, SENP8 block-2 58, SENP7 block 78 | SENP8 confirm 69 | SENP6 conf 68 | SENP7 conf 92 | Casp3 SENP sel 90 | Luc interf 81
O=C(c1ccccc1)c1ccc(CN2C(=O)c3ccccc3C2=O)o1	none
Cc1ccccc1-c1noc(-c2ccc(O)cc2)n1	SENP6 block 98, SENP8 block-2 99, SENP7 block 101 | SENP8 confirm 99 | SENP6 conf 100 | SENP7 conf 102 | Casp3 SENP sel 98 | Luc interf 97
O=C(N/N=C/c1ccc(Sc2ccccn2)o1)c1cc2ccccc2cc1O	SENP6 block 93.8, SENP8 block-2 92.6, SENP7 block 63.9 | SENP8 confirm 90.4 | SENP6 conf 97.4 | SENP7 conf 101.1 | Casp3 SENP sel 92.0 | Luc interf 76.1
COc1ccc(-c2cc(-c3ccccc3O)[nH]n2)cc1	SENP6 block 97, SENP8 block-2 92, SENP7 block 94 | SENP8 confirm 96 | SENP6 conf 97 | SENP7 conf 102 | Casp3 SENP sel 78 | Luc interf 94
O=C(O)c1ccc(/C=C/c2ccc3cccc(O)c3n2)cc1	SENP6 block 95, SENP8 block-2 95, SENP7 block 98 | SENP8 confirm 98 | SENP6 conf 99 | SENP7 conf 102 | Casp3 SENP sel 97 | Luc interf 78
O=C(Nc1ccc2c(c1)CCC2)Nc1ccc(F)cc1F	SENP7 block 70 | SENP8 confirm inactive | SENP6 conf inactive | SENP7 conf inactive | Casp3 SENP sel inactive | Luc interf inactive
Cc1ccc(/C(N)=N/OC(=O)c2cccs2)cc1	SENP6 block 73, SENP8 block-2 68, SENP7 block 67 | SENP8 confirm 58 | SENP6 conf 65 | SENP7 conf 91 | Casp3 SENP sel 73 | Luc interf 60
O=C(Nc1ccccc1)Nc1ccccc1C(=O)NCc1ccccc1	SENP7 block 52 | SENP8 confirm inactive | SENP6 conf inactive | SENP7 conf 74 | Casp3 SENP sel inactive | Luc interf inactive
CS(=O)(=O)c1ccc2nc(NC(=O)c3cc([N+](=O)[O-])cc([N+](=O)[O-])c3)sc2c1	none
CN(C)c1ccc(/C=C(\C#N)c2ccccn2)cc1	SENP6 block 95.8, SENP8 block-2 96.1, SENP7 block 98.7 | SENP8 confirm 98.2 | SENP6 conf 98.8 | SENP7 conf 102.5 | Casp3 SENP sel 96.7 | Luc interf 72.0
COc1ccc(COc2cc(-c3cccc(OC)c3)nc3ccc(NC(=O)c4ccc(C)cc4)cc23)cc1	none
CCCCn1nc2cc(C(=O)NCCc3cccs3)ccc2c1OCC	none
c1ccc(Nc2nc(-c3ccccc3)ns2)cc1	SENP6 block 77, SENP8 block-2 60, SENP7 block 83 | SENP8 confirm inactive | SENP6 conf 53 | SENP7 conf 92 | Casp3 SENP sel inactive | Luc interf inactive
O=C1CCC(=O)N1c1ccc(-c2nc3ccccc3s2)cc1	SENP6 block 89, SENP8 block-2 70, SENP7 block 94 | SENP8 confirm inactive | SENP6 conf 62 | SENP7 conf 83 | Casp3 SENP sel 72 | Luc interf inactive
CN(C(=O)c1ccccc1)c1nc2ccccc2s1	SENP6 block 71 | SENP8 confirm inactive | SENP6 conf 51 | SENP7 conf 71 | Casp3 SENP sel inactive | Luc interf inactive
CN(C)c1ccc(C=Nc2ccccc2C(N)=O)cc1	SENP6 block 93, SENP8 block-2 89, SENP7 block 96 | SENP8 confirm inactive | SENP6 conf 90 | SENP7 conf 101 | Casp3 SENP sel 95 | Luc interf inactive
CC(C)COC(=O)c1ccc2c(c1O)C(=O)c1ccccc1C2=O	SENP6 block 81, SENP7 block 93 | SENP8 confirm 85 | SENP6 conf 88 | SENP7 conf 95 | Casp3 SENP sel 59 | Luc interf 52
Cc1ccc(NC(=O)c2ccc3nsnc3c2)c(Cl)c1	SENP6 block 61.5, SENP7 block 80.7 | SENP8 confirm inactive | SENP6 conf inactive | SENP7 conf inactive | Casp3 SENP sel inactive | Luc interf inactive
CN(C)c1ncnc2c1ncn2C1CCCCO1 (configuration not stated)	none (no result: SENP6 block, SENP8 block-2, SENP7 block)
Cc1cc(C)cc(N2CCCn3c2nc2c3c(=O)n(CC(=O)OCc3ccccc3)c(=O)n2C)c1	SENP7 block 55.3 | SENP8 confirm inactive | SENP6 conf inactive | SENP7 conf inactive | Casp3 SENP sel inactive | Luc interf inactive
COc1ccc(S(=O)(=O)c2ccc(OC)cc2)cc1	none
Cc1ccc([C@@H]2C[C@H]3CN(Cc4cccc(Cl)c4)C(=O)[C@]34CCCN24)o1	SENP6 block 64 | SENP8 confirm inactive | SENP6 conf inactive | SENP7 conf inactive | Casp3 SENP sel inactive | Luc interf inactive
COC(=O)C1=C(C)N(Cc2ccccc2)C(=NCCc2ccccn2)N[C@H]1c1cccc(C(F)(F)F)c1	none
